Reference: ChEMBL document CHEMBL1137637, “Quinuclidine derivatives as potential antiparasitics” (Antimicrob Agents Chemother, 2007)
In brackets after ≈: the same amount, converted by molar mass.

Assays:
Squalene synthase = biological target: T1, Squalene synthase (Homo sapiens, UniProt P37268); assay: Inhibition of human recombinant squalene synthase expressed in Escherichia coli BL21(DE3 pLysS) up to 1 uM by liquid scintillation counter
T1 sequence (P37268 whole entry): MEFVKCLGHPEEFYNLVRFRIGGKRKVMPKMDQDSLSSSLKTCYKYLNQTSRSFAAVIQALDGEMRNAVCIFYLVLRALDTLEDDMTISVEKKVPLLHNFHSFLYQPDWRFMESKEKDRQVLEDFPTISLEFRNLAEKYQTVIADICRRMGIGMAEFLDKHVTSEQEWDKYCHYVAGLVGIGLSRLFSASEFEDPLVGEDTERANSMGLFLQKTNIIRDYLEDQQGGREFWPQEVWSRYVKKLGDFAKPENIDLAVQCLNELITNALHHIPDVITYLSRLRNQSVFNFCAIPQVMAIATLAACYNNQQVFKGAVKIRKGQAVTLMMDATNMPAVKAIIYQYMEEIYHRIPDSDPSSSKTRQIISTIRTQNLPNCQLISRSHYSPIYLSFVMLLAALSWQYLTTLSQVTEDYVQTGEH
In short: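 Human SQS in extracts of E. coli BL21(DE3 pLysS) carrying pHSS16, assayed under the same conditions as the L. major enzyme. Buffer: phosphate pH 7.4, MgCl2, CHAPS, Tween 80, DTT, BSA, and NADPH with a regenerating system. Substrate 0.5 μM radiolabelled farnesyl pyrophosphate. Squalene band radioactivity counted by scintillation.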

[1] = biological target: T2, Farnesyltransferase, putative (Leishmania major, UniProt Q4Q5W4); assay: Inhibition of Leishmania major recombinant squalene synthase expressed in Escherichia coli by liquid scintillation counter
T2 sequence (Q4Q5W4 whole entry): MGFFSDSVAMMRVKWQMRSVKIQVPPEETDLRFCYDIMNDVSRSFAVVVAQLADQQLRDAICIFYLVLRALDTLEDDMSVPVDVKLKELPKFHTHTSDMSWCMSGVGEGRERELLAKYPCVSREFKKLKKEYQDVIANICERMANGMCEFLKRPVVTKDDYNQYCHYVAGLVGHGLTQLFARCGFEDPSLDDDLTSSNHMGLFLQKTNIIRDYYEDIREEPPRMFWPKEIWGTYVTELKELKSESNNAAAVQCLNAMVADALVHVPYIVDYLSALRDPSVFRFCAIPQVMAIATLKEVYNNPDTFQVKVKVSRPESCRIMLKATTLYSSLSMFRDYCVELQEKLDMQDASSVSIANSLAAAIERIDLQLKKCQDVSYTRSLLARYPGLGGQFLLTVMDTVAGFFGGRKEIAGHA
In short: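 Soluble E. coli extract expressing L. major SQS truncated by 16 N-terminal and 40 C-terminal residues. Buffer: 50 mM phosphate pH 7.4, 20 mM MgCl2, 5 mM CHAPS, 1% Tween 80, 10 mM DTT, BSA, 0.25 mM NADPH, and a glucose-6-phosphate/G6PDH regenerating system. Substrate 0.5 μM radiolabelled farnesyl pyrophosphate. Squalene band counted by scintillation. IC50 from hyperbolic plot of five concentrations in duplicate, usually run twice.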

Leishmania amazonensis [2] = assay: Antileishmanial activity against Leishmania mexicana amazonensis promastigotes by trypan blue exclusion method; assay type: functional, organism-based
In short: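 L. mexicana amazonensis promastigotes cultured in liver infusion-tryptose medium with lactalbumin and 10% FCS at 26°C, unagitated. Cultures started at 2 × 10⁶ cells/ml and drug added at 0.5–1 × 10⁷ cells/ml. Density counted by electronic particle counter and hemocytometer. Viability by trypan blue exclusion. Triplicate growth experiments.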

Leishmania donovani = assay: Antileishmanial activity against Leishmania donovani MHOM/ET/67/L82 axenic amastigotes after 72 hrs by resazurin assay; assay type: functional, organism-based; details: MHOM/ET/67/L82, 72 h
In short: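 L. donovani MHOM/ET/67/L82 amastigotes grown axenically at 37°C in synthetic minimal medium at pH 5.4 with 10% heat-inactivated FBS under 5% CO2. 1 × 10⁵ amastigotes per well with seven threefold dilutions, 30 to 0.041 μg/ml. After 72 h, resazurin added for 2–4 h more. Fluorescence read at ex 536/em 588 nm. IC50 taken from sigmoidal curve. Run in duplicate, with an independent repeat for actives.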

L6 = assay: Cytotoxicity against rat L6 cells after 72 hrs by resazurin assay; assay type: cell-based; details: L6, 72 h
In short: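 L-6 cells seeded at 4 × 10⁴ cells/ml in RPMI 1640 with 10% FBS and 2 mM L-glutamine. After 24 h, medium replaced with serial drug dilution and incubated for 72 h at 37°C in 5% CO2. Resazurin added for 2–4 h, fluorescence read at ex 536/em 588 nm. IC50 from sigmoidal curve. Duplicate, with an independent repeat for actives.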

Trypanosoma cruzi = assay: Antitrypanosomal activity against trypomastigotes of Trypanosoma cruzi Tulahuen C2C4 containing lacZ gene in rat L6 cells after 4 days by chlorophenol red-beta-D-galactopyranoside/Nonidet assay; assay type: functional, organism-based; details: Tulahuen C2C4, L6, 96 h
In short: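 L-6 rat myoblasts seeded at 2,000 cells/well in RPMI 1640 with 10% FBS and 2 mM L-glutamine. After 24 h, 5,000 T. cruzi Tulahuen C2C4 lacZ trypomastigotes added with serial drug dilution. Incubated at 37°C in 5% CO2 for 4 days. CPRG/Nonidet substrate added and colour read at 540 nm after 2–4 h. IC50 from sigmoidal curve. Duplicate determinations.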

[3] = tested on: Trypanosoma brucei rhodesiense; assay: Trypanocidal activity against Trypanosoma brucei rhodesiense STIB 900 bloodstream form after 72 hrs by resazurin assay; assay type: functional, organism-based; details: STIB 900, 72 h
In short: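 T. b. rhodesiense STIB 900 bloodstream forms in MEM with 2-mercaptoethanol and 15% heat-inactivated horse serum, with serial drug dilutions. Incubated 72 h at 37°C in 5% CO2. Resazurin added for 2–4 h more, fluorescence read at ex 536/em 588 nm. IC50 from sigmoidal curve. Duplicate, with an independent repeat for actives.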

Plasmodium falciparum = assay: Antiplasmodial activity after 48 hrs against chloroquine and pyrimethamine-resistant Plasmodium falciparum K1 in human erythrocytes by [3H]hypoxanthine uptake; assay type: functional, organism-based
In short: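 P. falciparum K1 in human red cells in RPMI 1640 with 5% Albumax, exposed to serial drug dilutions. Incubated 48 h at 37°C under reduced oxygen, then 0.5 μCi [³H]hypoxanthine per well for 24 h more. Cells harvested onto glass-fibre filters and counted by scintillation. Result expressed as % of untreated control, with IC50 from sigmoidal curve. Duplicate, plus an independent repeat for actives.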

Leishmania amazonensis [4] = assay: Inhibition of sterol biosynthesis in Leishmania mexicana amazonensis promastigotes assessed as reduction in endogenous cholesta-5,7,24-trien-3beta-ol level at 10 uM after 96 hrs by gas-liquid chromatography; assay type: functional; set-up: scale not given: the % may be the effect or the level left
In short: (§1)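 L. mexicana promastigotes exposed to compound for 96 h. Total lipids extracted and neutral sterols separated from polar lipids by silicic acid column chromatography. Sterols analysed by TLC and by quantitative capillary gas-liquid chromatography with mass spectrometry. Composition expressed as mass % of free sterols, compared with untreated control.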

Leishmania amazonensis [5] = assay: Inhibition of sterol biosynthesis in Leishmania mexicana amazonensis promastigotes assessed as reduction in endogenous cholesta-7,24-dien-3beta-ol level at 10 uM after 96 hrs by gas-liquid chromatography; assay type: functional; set-up: scale not given: the % may be the effect or the level left; in short: as §1
Leishmania amazonensis [6] = assay: Inhibition of sterol biosynthesis in Leishmania mexicana amazonensis promastigotes assessed as reduction in exogenous cholesterol level at 10 uM after 96 hrs by gas-liquid chromatography; assay type: functional; set-up: scale not given: the % may be the effect or the level left; in short: as §1
Leishmania amazonensis [7] = assay: Inhibition of sterol biosynthesis in Leishmania mexicana amazonensis promastigotes assessed as reduction in endogenous 5-dehydro episterol level at 10 uM after 96 hrs by gas-liquid chromatography; assay type: functional; set-up: scale not given: the % may be the effect or the level left; in short: as §1
Leishmania amazonensis [8] = assay: Inhibition of sterol biosynthesis in Leishmania mexicana amazonensis promastigotes assessed as reduction in endogenous episterol level at 10 uM after 96 hrs by gas-liquid chromatography; assay type: functional; set-up: scale not given: the % may be the effect or the level left; in short: as §1
Leishmania amazonensis [9] = assay: Inhibition of sterol biosynthesis in Leishmania mexicana amazonensis promastigotes assessed as reduction in exogenous cholesterol level at 3 uM after 96 hrs by gas-liquid chromatography; assay type: functional; set-up: scale not given: the % may be the effect or the level left; in short: as §1
Leishmania amazonensis [10] = assay: Inhibition of sterol biosynthesis in Leishmania mexicana amazonensis promastigotes assessed as reduction in endogenous episterol level at 3 uM after 96 hrs by gas-liquid chromatography; assay type: functional; set-up: scale not given: the % may be the effect or the level left; in short: as §1
Leishmania amazonensis [11] = assay: Inhibition of sterol biosynthesis in Leishmania mexicana amazonensis promastigotes assessed as reduction in endogenous cholesta-7,24-dien-3beta-ol level at 3 uM after 96 hrs by gas-liquid chromatography; assay type: functional; set-up: scale not given: the % may be the effect or the level left; in short: as §1
Leishmania amazonensis [12] = assay: Inhibition of sterol biosynthesis in Leishmania mexicana amazonensis promastigotes assessed as reduction in endogenous cholesta-5,7,24-trien-3beta-ol level at 3 uM after 96 hrs by gas-liquid chromatography; assay type: functional; set-up: scale not given: the % may be the effect or the level left; in short: as §1
Leishmania amazonensis [13] = assay: Inhibition of sterol biosynthesis in Leishmania mexicana amazonensis promastigotes assessed as reduction in endogenous 5-dehydro episterol level at 3 uM after 96 hrs by gas-liquid chromatography; assay type: functional; set-up: scale not given: the % may be the effect or the level left; in short: as §1

Row | SMILES | IC50 (Squalene synthase) | IC50 [1] | MIC (Leishmania amazonensis [2]) | IC50 (Leishmania donovani) | IC50 (L6) | IC50 (Trypanosoma cruzi) | IC50 [3] | IC50 (Plasmodium falciparum) | Activity (Leishmania amazonensis [4]) | Activity (Leishmania amazonensis [5]) | Activity (Leishmania amazonensis [6]) | Activity (Leishmania amazonensis [7]) | Activity (Leishmania amazonensis [8]) | Activity (Leishmania amazonensis [9]) | Activity (Leishmania amazonensis [10]) | Activity (Leishmania amazonensis [11]) | Activity (Leishmania amazonensis [12]) | Activity (Leishmania amazonensis [13])
1 | C(=C1CN2CCC1CC2)c1ccc(C2OCCO2)cc1 | Not Active | > 1 µM | > 10 µM | 38.6 µM | 212 µM | > 111 µM | 12.5 µM | 14.2 µM | 12.7% | 6.7% | 14.1% | 54.9% | 11.7% | – | – | – | – | –
2 | OC[C@@H]1CC2CCN1C[C@@H]2C#Cc1ccc(OCc2ccccc2)cc1 (some centres not stated) | – | > 1 µM | 10 µM (≈ 3.47 µg/mL) | 7.4 µM | 16.1 µM | 3.4 µM | 1.2 µM | 0.6 µM | – | – | >99% | – | – | 61.4% | 22.7% | 15.9% | – | –
3 | C(=C1/CN2CCC1CC2)/c1ccccc1 | Not Active | > 1 µM | > 10 µM | > 151 µM | 382 µM | > 151 µM | 16 µM | 0.8 µM | 3.7% | 2.8% | 10.6% | 70.7% | 12.2% | – | – | – | – | –
4 | O=Cc1ccc(/C=C2\CN3CCC2CC3)cc1 | Not Active | > 1 µM | > 10 µM | > 132 µM | > 396 µM | > 132 µM | 13.1 µM | > 22 µM | 14% | 4.6% | 11.2% | 62% | 8.2% | – | – | – | – | –
5 | OC[C@H]1CC2CCN1C[C@@H]2C#Cc1ccc(OCc2ccccc2)cc1 (some centres not stated) | – | > 1 µM | 10 µM (≈ 3.47 µg/mL) | 8 µM | 16.6 µM | 3.1 µM | 1.2 µM | 1.1 µM | – | – | >99% | – | – | 21.2% | 14.2% | – | 10.7% | 63.2%
